# From ChEMBL document CHEMBL4622976, “Development of pH/Glutathione-Responsive Theranostic Agents Activated by Glutathione S-Transferase π for Human Colon Cancer” (J Med Chem, 2020)
# Tests used:
# HT-29 [1] = assay: Antitumor activity against human HT-29 cells xenografted in nude BALB/c mouse assessed as reduction in tumor weight at 40 mg/kg, ip dosed every day for 21 days relative to control; type: functional; parameters: scale not given: the % may be the effect or the level left
# [2] = Drug metabolism assessed as GSTpi (unknown origin) mediated compound fluorescence activation at 1 uM in presence of 100 uM lysine by HPLC analysis; type: ADME; conditions: human
# Method in brief: (§1)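 Selectivity test: compound (1 µM) with catalytic GSTπ and each analyte in water with 1% (v/v) DMSO at pH 4.0, 37 °C for 0.5 h. Analytes were cations at 1 mM; amino acids, vitamin C, Na2S and GSH at 100 µM. Readout was fluorescence emission spectra (excitation 440 nm, recorded 450–650 nm).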
# [3] = Drug metabolism assessed as GSTpi (unknown origin) mediated compound fluorescence activation at 1 uM in presence of 100 uM Na2S by HPLC analysis; type: ADME; conditions: human; method in brief: as §1
# [4] = Drug metabolism assessed as GSTpi (unknown origin) mediated compound fluorescence activation at 1 uM in presence of 50 uM […] by HPLC analysis; type: ADME; conditions: human
# [5] = Drug metabolism assessed as GSTpi (unknown origin) mediated compound fluorescence activation at 1 uM in presence of 50 uM H2O2 by HPLC analysis; type: ADME; conditions: human
# [6] = Drug uptake in human HT-29 cells at 1 uM measured within 10 mins by confocal fluorescence microscopy; type: ADME, cell-based; conditions: ht-29, 10 min
# Method in brief: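 Cells were seeded at 2×10^5 in glass-bottom dishes and allowed to attach. Medium was then replaced with DMEM containing 1 µM compound. Confocal images were taken every minute for 60 min with a 40× water objective, 405 nm laser and 480–530 nm filter. Intracellular fluorescence intensity was quantified.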
# [7] = Drug localization in colon of intra-operative mouse xenografted with human HT-29/Luc cells at 40 mg/kg, iv measured after 2 hrs post dose by fluorescence imaging assay; type: ADME, organism-based; conditions: in vivo
# Method in brief: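 Orthotopic model: 1×10^6 HT29/Luc cells were injected into the upper colon of anaesthetised nude mice (5–6 weeks old). Tumours were confirmed by bioluminescence after two weeks. Dosing was 40 mg/kg iv, with whole-body bioluminescence and fluorescence imaging at 2 h under pentobarbital anaesthesia. Organs were then excised and imaged ex vivo (ex/em 430/490 nm).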
# [8] = Antiproliferative activity against rat 9L-2 cells by MTT assay; type: functional, cell-based
# Method in brief: (§2)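 MTT assay. Cells were grown in DMEM/RPMI 1640 with 10% FBS, penicillin and streptomycin at 37 °C under 5% CO2. After a PBS wash, cells got 0.5 mg/mL MTT for 3 h at 37 °C. Formazan was dissolved in DMSO and absorbance read at 570 nm. Inhibition was expressed as a percentage and IC50 calculated. Means ± SD come from three separate experiments.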
# [9] = Cytotoxicity against human CCD-841 cells by MTT assay; type: cell-based; method in brief: as §2
# [10] = Toxicity in ICR mouse assessed as induction of animal death at 240 to 585.9 mg/kg, ip measured after 4 hrs; type: organism-based; conditions: in vivo
# Method in brief: (§3)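 Female ICR mice, randomised, n = 10 per group. Single intraperitoneal dose of 240.0, 300.0, 375.0, 468.8 or 585.9 mg/kg, or vehicle. Deaths recorded at 1 h, 4 h, days 1–4 and days 5–14. Body weight, drinking, eating and activity observed over 14 days. Survival percentage taken on day 14; LD50 derived from the dose–mortality data.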
# [11] = Toxicity in ICR mouse assessed as induction of animal death at 240 to 468.8 mg/kg, ip measured after 5 to 14 days; type: organism-based; conditions: in vivo; method in brief: as §3
# [12] = Toxicity in ICR mouse assessed as induction of animal survival rate at 240 mg/kg, ip measured after 14 days; type: organism-based; conditions: in vivo; method in brief: as §3
# HT-29 [13] = assay: Induction of apoptosis in human HT-29 cells assessed as reduction in Bcl2 protein level incubated for 72 hrs by Western blot analysis; type: functional, cell-based
# Method in brief: (§4)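 HT29 cells (1.5×10^5/mL) were treated for 72 h and lysed. Lysate (0.05 mg/lane) was run on 12% SDS-PAGE and transferred to nitrocellulose. After blocking in 5% non-fat milk, blots were probed for Bax, Bcl-2, cleaved caspase-3, cleaved PARP, LC3, p62 and beclin-1. Levels were normalised to β-actin, and means ± SD taken from three independent assays.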
# HT-29 [14] = assay: Induction of apoptosis in human HT-29 cells assessed as increase in cleaved PARP protein level incubated for 72 hrs by Western blot analysis; type: functional, cell-based; method in brief: as §4
structure (smiles),measurement,setting,value
COc1cc(-c2nc(NC(=O)OCC3=CCCCC3=O)cc3c2[nH]c2ccccc23)cc(OC)c1OC,Activity,HT-29 [1],67.7%
same,Drug metabolism,[2],Metabolite_Notdetected
same,Drug metabolism,[3],Metabolite_Notdetected
same,Drug metabolism,[4],Metabolite_Notdetected
same,Drug metabolism,[5],Metabolite_Notdetected
same,Drug uptake,[6],Active
same,Drug uptake,[7],Active
same,IC50,[8],4.32 µM
same,IC50,[9],23.4 µM
same,Activity,[10],Non-Toxic
same,Activity,[11],Non-Toxic
same,survival at 336 h,[12],100%
same,Activity,HT-29 [13],Dose-dependent effect
same,Activity,HT-29 [14],Dose-dependent effect
